Results of several laboratories.
Each line is one published result; the experiments were not run side by side.
Target: Serine/threonine-protein kinase PAK 3 (PAK3, Homo sapiens, UniProt O75914)

| SMILES | assay | conditions | remaining binding [%] |
| --- | --- | --- | --- |
| O=C(NCCCN1CCOCC1)c1ccc(Nc2ncc(Cl)c(-c3ccc(Cl)s3)n2)cc1 | binding, competition with immobilised ligand | 1 µM | 77 |
| FC(F)(F)Oc1cccc(-c2cnc3ccc(-c4ccncc4)nn23)c1 | cell-free assay, competition with immobilised ligand | 5 µM | 100 |
| N[C@@H]1CCN(c2nccc(-c3cnn4ncccc34)n2)C1 | binding | 1 µM | 99 |
| CS(=O)(=O)NCC[C@H](NC(=O)c1cncc2c1cnn2-c1ccc(F)cc1)c1ccnc(S(C)(=O)=O)c1 | cell-free assay, competition with immobilised ligand | 1 µM | 100 |
| COc1ccnn2ncc(-c3ccnc(N(C)C)n3)c12 | binding | 1 µM | 100 |
| c1cncc(-c2cccc(Nc3nccc(NC4CCCCC4)n3)c2)c1 | binding, competition with immobilised ligand | 10 µM | 38 |
| c1cnn2ncc(-c3ccnc(N4CCC45COC5)n3)c2c1 | binding | 1 µM | 88 |
| COc1cnc(Nc2cccc(S(N)(=O)=O)c2)nc1N1CCN(c2ccccc2)CC1 | binding, competition with immobilised ligand | 1 µM | 100 |
| COc1ccc2c(c1)O[C@H](c1ccc(OC)c(OC)c1)C[C@@H]2NC(=O)C1(c2ccc3c(c2)OC(F)(F)O3)CC1 | cell-free assay, competition with immobilised ligand | 1 µM | 100 |
| O=C(c1ccc(Nc2nccc(-c3cc4ccccc4s3)n2)cc1)N1CCC(N2CCCC2)CC1 | binding, competition with immobilised ligand | 1 µM | 39 |
| CN(C)c1nccc(-c2cnc3ncccn23)n1 | binding | 1 µM | 100 |
| COc1cnc(Nc2cccc(S(N)(=O)=O)c2)nc1N1CCN(c2ccccc2)C(=O)C1 | binding, competition with immobilised ligand | 1 µM | 75 |
| CSc1cccnc1N1CCN(Cc2nc3ccccc3[nH]2)CC1 | cell-free assay, competition with immobilised ligand | 1 µM | 87 |
| C[C@H]1CCN(c2nccc(-c3cnn4ncccc34)n2)C1 | binding | 1 µM | 94 |
| CN([C@@H]1CCc2c(CC(=O)O)c3ccccc3n2C1)S(=O)(=O)c1ccc(F)cc1 | cell-free assay, competition with immobilised ligand | 1 µM | 98 |
| COc1ncc2cc3ccccc3nc2c1C#N | cell-free assay, competition with immobilised ligand | 5 µM | 100 |
| CN(CCCC(F)(F)F)c1nccc(-c2cnn3ncccc23)n1 | binding | 1 µM | 100 |
| CCS(=O)(=O)c1cc2cc(C[C@](O)(CC(C)(C)c3ccc(F)cc3C(N)=O)C(F)(F)F)[nH]c2cn1 | cell-free assay, competition with immobilised ligand | 1 µM | 100 |
| Cc1cnc(Nc2ccc(C(=O)N3CCC(N4CCCC4)CC3)cc2)nc1-c1cc2ccccc2s1 | binding, competition with immobilised ligand | 1 µM | 23 |
| O=C(NCC1CCOCC1)c1n[nH]cc1NC(=O)c1c(F)cccc1F | binding, competition with immobilised ligand | 1 µM | 100 |
| CC(=O)c1c(NS(C)(=O)=O)c2cc(-c3ccc(Cl)cc3)c(-c3ccc(Cl)cc3Cl)nc2n(C)c1=O | cell-free assay, competition with immobilised ligand | 1 µM | 100 |
